Reference: ChEMBL document CHEMBL1133552, “Synthesis and evaluation of pharmacological and pharmacokinetic properties of 11H-[1,2,4]triazolo[4,5-c][2,3]benzodiazepin-3(2H)-ones” (J Med Chem, 2000)

Tests used:
[1] = Evaluated for anticonvulsant property in DBA/2 mice against Locomotion assessed by Rotarod test (ip administration); format: functional, Mus musculus
How it was run: (§1)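 Rotarod (3-cm diameter, 8 rpm): trained mice in groups of 10 tested 30 min after ip dosing; failure to stay on for 2 min = impairment. TD50 by Litchfield-Wilcoxon, at least 32 animals per value.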

[2] = Therapeutic index is the ratio between TD50 and ED50 (from the clonic phase of the audiogenic seizures); ND means not detectable
How it was run: (§2)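 Therapeutic index = TD50 (rotarod, ip) divided by ED50 for clonic phase of audiogenic seizures in DBA/2 mice; both by Litchfield-Wilcoxon, at least 32 animals each.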

[3] = Relative Lipophilicity measured by reversed-phase high performance thin-layer chromatography (RP-HPTLC); format: physicochemical
How it was run: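 Reversed-phase TLC; plates dried 105 °C, 1 h; mobile phase acetone/water 2:1 (v/v); 1 µL of 3 mg/mL CHCl3 solution spotted; five runs with varied placement; mean Rf converted via Rm = log[(1/Rf) - 1].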

[4] = Evaluated for anticonvulsant property in DBA/2 mice against Locomotion assessed by Rotarod test (ip administration); value ranges from 34-77.8; format: functional, Mus musculus; how it was run: as §1
[5] = Evaluated for anticonvulsant property in DBA/2 mice against Audiogenic seizures during clonic phase (ip administration); value ranges from 26.0-44.2; format: functional; settings: Mus musculus
How it was run: (§3)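 DBA/2 mice, genetically sound-susceptible (8-12 g, 22-25 days old, either sex), groups of 10; drug ip in 50% DMSO/50% saline (0.1 mL/10 g), auditory stimulation 30 min later; latency and incidence of clonic and tonic phases scored; ED50 via Litchfield-Wilcoxon, at least 32 animals per value.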

[6] = Evaluated for anticonvulsant property in DBA/2 mice against Locomotion assessed by Rotarod test (ip administration); value ranges from 87.3-231; format: functional, Mus musculus; how it was run: as §1
Mus musculus = assay: Anticonvulsant activity was determined when tested at 15 min from intraperitoneal administration; format: functional; settings: ip, 0.25 h
[7] = Evaluated for anticonvulsant property in DBA/2 mice against Audiogenic seizures during tonic phase (ip administration); ranges from [32.5-57.4]; format: functional; settings: Mus musculus; how it was run: as §3
[8] = Evaluated for anticonvulsant property in DBA/2 mice against Audiogenic seizures during clonic phase (ip administration); ranges from [39.2-81.1]; format: functional; settings: Mus musculus; how it was run: as §3
[9] = Evaluated for anticonvulsant property in DBA/2 mice against Audiogenic seizures during clonic phase (ip administration); value ranges from 46.0-132; format: functional; settings: Mus musculus; how it was run: as §3
[10] = Evaluated for anticonvulsant property in DBA/2 mice against Audiogenic seizures during tonic phase (ip administration); value ranges from 41.5-78.8; format: functional; settings: Mus musculus; how it was run: as §3
[11] = Evaluated for anticonvulsant property in DBA/2 mice against Audiogenic seizures during tonic phase (ip administration); value ranges from 8.04-21.3; format: functional; settings: Mus musculus; how it was run: as §3
[12] = Evaluated for anticonvulsant property in DBA/2 mice against Locomotion assessed by Rotarod test (ip administration); value ranges from 59.4-99.3; format: functional, Mus musculus; how it was run: as §1
[13] = Evaluated for anticonvulsant property in Swiss mice against PTZ induced seizures; value ranges from 43.8-79.1; format: functional; settings: Mus musculus
How it was run: (§4)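 Male Swiss mice given drug ip (50% DMSO/50% saline) 45 min before sc PTZ at CD97 (85 mg/kg); watched 30 min; protection = no clonic spasm lasting at least 5 s; ED50 by Litchfield-Wilcoxon.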

[14] = Evaluated for anticonvulsant property in DBA/2 mice against Audiogenic seizures during clonic phase (ip administration); value ranges from 10.5-38.2; format: functional; settings: Mus musculus; how it was run: as §3
[15] = Therapeutic index is the ratio between TD50 and ED50 (from the clonic phase of the audiogenic seizures); settings: read-out: TI; how it was run: as §2
[16] = Evaluated for anticonvulsant property in Swiss mice against MES induced seizures; value ranges from 26.8-45.8; format: functional; settings: Mus musculus
[17] = Evaluated for anticonvulsant property in DBA/2 mice against Audiogenic seizures during clonic phase (ip administration); value ranges from 60.3-91.0; format: functional; settings: Mus musculus; how it was run: as §3
[18] = Evaluated for anticonvulsant property in Swiss mice against PTZ induced seizures; value ranges from 72.2 - 114; format: functional; settings: Mus musculus; how it was run: as §4
[19] = Evaluated for anticonvulsant property in DBA/2 mice against Audiogenic seizures during tonic phase (ip administration); value ranges from 41.3-82.3; format: functional; settings: Mus musculus; how it was run: as §3
[20] = Evaluated for anticonvulsant property in Swiss mice against MES induced seizures; value ranges from 62.4 - 92.1; format: functional; settings: Mus musculus
[21] = Evaluated for anticonvulsant property in DBA/2 mice against AMPA induced seizures during clonic phase; value ranges from 13.8-37.2; format: functional; settings: Mus musculus
[22] = Evaluated for anticonvulsant property in DBA/2 mice against Locomotion assessed by Rotarod test (ip administration); value ranges from 46.2-99.8; format: functional, Mus musculus; how it was run: as §1
[23] = Evaluated for anticonvulsant property in DBA/2 mice against audiogenic Seizures after pretreatment with Aniracetam during clonic phase, *p<0.01; value ranges from 20.5-71.9; format: functional; settings: Mus musculus
[24] = Evaluated for anticonvulsant property in Swiss mice against MES induced seizures; ranges from [18.6-51.0]; format: functional; settings: Mus musculus
[25] = Evaluated for anticonvulsant property in DBA/2 mice against AMPA induced seizures during tonic phase; value ranges from 11.4-28.7; format: functional; settings: Mus musculus
[26] = Evaluated for anticonvulsant property in DBA/2 mice against audiogenic Seizures after pretreatment with Aniracetam during tonic phase, *p<0.01; value ranges from 12.7-45.5; format: functional; settings: Mus musculus
[27] = Evaluated for anticonvulsant property in DBA/2 mice against Audiogenic seizures during clonic phase (ip administration); value ranges from 11.8-22.0; format: functional; settings: Mus musculus; how it was run: as §3
[28] = Evaluated for anticonvulsant property in Swiss mice against PTZ induced seizures; value ranges from 41.5-78.8; format: functional; settings: Mus musculus; how it was run: as §4
[29] = Evaluated for anticonvulsant property in DBA/2 mice against Audiogenic seizures during tonic phase (ip administration); value ranges from 8.67-11.93; format: functional; settings: Mus musculus; how it was run: as §3
[30] = Evaluated for anticonvulsant property in Swiss mice against PTZ induced seizures; value ranges from 51.8-113; format: functional; settings: Mus musculus; how it was run: as §4
[31] = Evaluated for anticonvulsant property in Swiss mice against MES induced seizures; ranges from [45.6-80.3]; format: functional; settings: Mus musculus
[32] = Evaluated for anticonvulsant property in DBA/2 mice against Audiogenic seizures during tonic phase (ip administration); value ranges from 15.4-49.4; settings: Mus musculus
[33] = Evaluated for anticonvulsant property in DBA/2 mice against Locomotion assessed by Rotarod test (ip administration); value ranges from 73.8-206; format: functional, Mus musculus; how it was run: as §1
[34] = Evaluated for anticonvulsant property in DBA/2 mice against Audiogenic seizures during clonic phase (ip administration); value ranges from 32.5-61.2; settings: Mus musculus
[35] = Evaluated for anticonvulsant property in DBA/2 mice against AMPA induced seizures during clonic phase; value ranges from 27.5-64.3; format: functional; settings: Mus musculus
[36] = Evaluated for anticonvulsant property in Swiss mice against MES induced seizures; value ranges from 33.5-56.0; format: functional; settings: Mus musculus
[37] = Evaluated for anticonvulsant property in Swiss mice against PTZ induced seizures; value ranges from 45.6-80.3; format: functional; settings: Mus musculus; how it was run: as §4
[38] = Evaluated for anticonvulsant property in DBA/2 mice against Audiogenic seizures during clonic phase (ip administration); value ranges from 16.3-[…]; format: functional; settings: Mus musculus; how it was run: as §3
[39] = Evaluated for anticonvulsant property in DBA/2 mice against AMPA induced seizures during tonic phase; value ranges from 20.6-50.3; format: functional; settings: Mus musculus
[40] = Evaluated for anticonvulsant property in DBA/2 mice against Locomotion assessed by Rotarod test (ip administration); value ranges from 65.1-126; format: functional, Mus musculus; how it was run: as §1
[41] = Evaluated for anticonvulsant property in DBA/2 mice against Audiogenic seizures during tonic phase (ip administration); value ranges from 14.3-31.9; format: functional; settings: Mus musculus; how it was run: as §3
[42] = Evaluated for anticonvulsant property in DBA/2 mice against audiogenic Seizures after pretreatment with Aniracetam during tonic phase, *p<0.01; value ranges from 23.5-62.7; format: functional; settings: Mus musculus
[43] = Evaluated for anticonvulsant property in DBA/2 mice against audiogenic Seizures after pretreatment with Aniracetam during clonic phase; value ranges from 28.3-91.5; format: functional; settings: Mus musculus

With `COc1cc2c(cc1OC)C(c1ccc([N+](=O)[O-])cc1)=NNC(=O)C2` the TD50 [1] was over 150 µM/kg, the TI [2] was “Not detectable” and the Rm [3] was -0.145.

With `COc1cc2c(cc1OC)C(c1cccc([N+](=O)[O-])c1)=NNC(=O)C2` the TD50 [1] was over 150 µM/kg, the TI [2] was “Not detectable” and the Rm [3] was -0.181.

`COc1cc2c(cc1OC)C(c1cccc(N)c1)=NNC(=O)C2` gave a TD50 [4] of 51.5 µM/kg and a Rm [3] of -0.619.

With `COc1cc2c(cc1OC)C(c1ccccc1)=NNC(=O)C2` the ED50 [5] was 33.9 µmol/kg, the TD50 [6] was 142 µM/kg and the Rm [3] was -0.28.

With `COc1cc2c(cc1OC)C(c1ccc(N)cc1)=NNC(=O)C2` the TD50 [1] was 56.8 µM/kg, the ED50 (Mus musculus) was over 50 µmol/kg and the Rm [3] was -0.647.

Compound `COc1cc2c(cc1OC)C(c1cccc([N+](=O)[O-])c1)=Nn1c(O)nnc1C2` has a TD50 [1] of over 150 µM/kg, an ED50 [7] of 43.2 µmol/kg and a Rm [3] of -0.402. For the same compound, the ED50 [8] was 56.4 µmol/kg.

`COc1cc2c(cc1OC)C(c1ccc(F)cc1)=NNC(=O)C2` showed an ED50 [9] of 78 µmol/kg, a TD50 [1] of over 150 µM/kg and an ED50 [10] of 57.2 µmol/kg. The Rm [3] was -0.28.

With `COc1cc2c(cc1OC)C(c1cccc(N)c1)=Nn1c(O)nnc1C2` the ED50 [11] was 13.1 µmol/kg, the TD50 [12] was 76.8 µM/kg and the ED50 [13] was 58.9 µmol/kg. The ED50 [14] was 20.1 µmol/kg, the selectivity ratio [15] was 3.8 and the ED50 [16] was 35.1 µmol/kg. The Rm [3] was -0.74.

For `COc1cc2c(cc1OC)C(c1ccc([N+](=O)[O-])cc1)=Nn1c(O)nnc1C2`, the ED50 [17] was 74.1 µmol/kg, the TD50 [1] was over 150 µM/kg and the ED50 [18] was 90.7 µmol/kg. It also gave an ED50 [19] of 58.3 µmol/kg, an ED50 [20] of 75.8 µmol/kg and a Rm [3] of -0.368.

Compound `COc1cc2c(cc1OC)C(c1ccc(N)cc1)=Nn1c(O)nnc1C2` has an ED50 [21] of 22.1 µmol/kg, a TD50 [22] of 65.8 µM/kg and an ED50 [23] of 38.4 µmol/kg. It also gave an ED50 [24] of 30.8 µmol/kg, an ED50 [25] of 18.1 µmol/kg and an ED50 [26] of 24.1 µmol/kg. It also gave an ED50 [27] of 16.1 µmol/kg, an ED50 [28] of 57.2 µmol/kg and an ED50 [29] of 10.2 µmol/kg. It also gave a selectivity ratio [15] of 4, an ED50 (Mus musculus) of 27.8 µmol/kg and a Rm [3] of -0.837.

Work on `COc1cc2c(cc1OC)C(c1ccccc1)=Nn1c(O)nnc1C2` yielded an ED50 [30] of 76.5 µmol/kg, an ED50 [31] of 60.5 µmol/kg and an ED50 [32] of 27.5 µmol/kg. It also gave a selectivity ratio [15] of 2.8, a TD50 [33] of 123 µM/kg and an ED50 [34] of 44.6 µmol/kg. It also gave a Rm [3] of -0.508.

With `COc1cc2c(cc1OC)C(c1ccc(F)cc1)=Nn1c(O)nnc1C2` the ED50 [35] was 42.1 µmol/kg, the ED50 [36] was 43.4 µmol/kg and the ED50 [37] was 60.5 µmol/kg. It also gave an ED50 [38] of 32.1 µmol/kg, an ED50 [39] of 32.2 µmol/kg and a TD50 [40] of 90.6 µM/kg. It also gave an ED50 [41] of 21.8 µmol/kg, an ED50 [42] of 38.4 µmol/kg and a selectivity ratio [15] of 2.8. It also gave an ED50 [43] of 50.9 µmol/kg and a Rm [3] of -0.402.

In the case of `CC1=NN=C(c2ccc(N)cc2)c2cc3c(cc2C1)OCO3` [GYKI-52466], the Rm [3] is reported as -0.368.
